This is one part of a sample in which hits are shown more often than they occur.
NALP1 inh = blocks the NALP1 inflammasome reconstituted in yeast; 280,000 compounds, 0.61% hits; S. cerevisiae NALP1/ASC/caspase-1 growth, X-gal OD620, 72 h; inhibition, % at 10 µM; in the data active = inhibition mostly above about 24%, no sharp cut-off; inactive = mostly below about 32%
Calb FLC = C. albicans growth modulation with fluconazole. C. albicans CaCi-2 + fluconazole, Alamar Blue growth, 48 h. growth inhibition, % (no concentration beside the values). 300,000 compounds, 0.57% hits. AID 1979;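 active = growth inhibition above about 58% in most replicates, limit read from the data, passing the limit was not always enough; inconclusive = exactly half the replicates above a set limit; inactive = most replicates below a set limit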;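 also: all wells also contain fluconazole at 8 µg/ml as a sub-toxic cotreatment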
T cruzi inh = T. cruzi replication inhibition | 300,000 compounds, 1.4% hits | AID 1885 | T. cruzi beta-gal in NIH3T3, luminescence, 90 h | inhibition, % (concentration not given with the values);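 active = mean inhibition across valid replicates above about 55%, limit read from the data; inconclusive = mean below that limit but half or more replicates reach it; inactive = mean below it, under half of replicates reach it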;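 also: signal also drops with host cell toxicity which is not excluded here; higher percent means less beta-gal luminescence so fewer parasites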
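Test system: β-gal T. cruzi (Tulahuen C4) inside NIH/3T3 cells / Quantity: 5,000 cells/well / Measured by: luminescence from GalScreen with 0.05% NP40, read after 60 min / Medium: DMEM plus 2% FBS / Measure: parasite load inhibition, % / Reagent: Tulahuen C4 trypomastigotes, 5000/well / Schedule: co-culture of at least 90 h after 3 h attachment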
L major viab = Leishmania major promastigote growth inhibition; Leishmania major promastigotes, resazurin fluorescence viability; inhibition, % at 10 µM; 200,000 compounds, 9% hits; AID 1063; in the data active = inhibition above about 50%;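 also: promastigotes grown with compound for 44 hours at 28 °C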
PolyA inhibitor = yeast polyadenylation inhibition; S. cerevisiae SKY197-pL101 polyadenylation reporter, beta-gal luminescence; efflux-impaired pdr1/pdr3 knockout yeast; score 100 = 6 SD above DMSO; activity score, % at 12 µM; 300,000 compounds, 0.02% hits;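 active = lowest replicate activity score at least 50, where 100 means six control SD above control mean; inconclusive = lowest score under 50 but half or more replicates reach 50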;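 also: yeast exposed to compound for 9 h at 30 °C; higher score means more reporter readthrough which indicates perturbed polyadenylation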
NALP3 yeast inh = inhibitors of NALP3 inflammasome in yeast; inhibition, % at 10 µM; AID 2825; 330,000 compounds, 0.39% hits; Yeast reconstituted NLRP3/ASC/caspase-1, beta-gal luminescence, 24 h;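 active = inhibition of 50% or more; inactive = inhibition below 50%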
Large screens that a line does not name were inactive.

O=C(Cc1ccccc1)N1CCN(Cc2ccc([N+](=O)[O-])cc2)CC1	none
O=[N+]([O-])c1cccc(CN2CCN(Cc3ccc(Br)cc3)CC2)c1	L major viab 86.7
CCOc1ccc(CC2(CCc3ccncc3)C(=O)NC(=O)NC2=O)cc1	none
Cc1cc(C)cc(N2C(=O)NC(=O)/C(=C\c3cc(C)n(C)c3C)C2=O)c1	none
CCCCCC(=O)N[C@@H](c1ccccc1)[C@@H](O)C(=O)O[C@H]1C[C@@]2(O)[C@@H](OC(=O)c3ccccc3)C3[C@](C)(C(=O)[C@H](O)C(=C1C)C2(C)C)[C@@H](OC1OCC(O)C(O)C1O)C[C@H]1OC[C@@]31OC(C)=O (stereo partly specified)	none (no result: L major viab)
C[n+]1c(-c2ccccc2)cc(-c2ccc(Cl)cc2)cc1-c1ccccc1	Calb FLC 97.0, L major viab 99.2
CCc1ccccc1N1C(=O)NC(=O)/C(=C\c2cc(C)n(C)c2C)C1=O	L major viab 54.0
CCN(CC)C(=O)c1ccc(NC(=O)COc2ccc([N+](=O)[O-])cc2Cl)cc1	L major viab 50.1
CCOC(=O)c1ccc(-[n+]2c(-c3ccccc3)cc(-c3ccccc3)cc2-c2ccccc2)cc1	T cruzi inh 65.3 (no result: NALP1 inh, L major viab)
CC(=O)O[C@@]12CO[C@@H]1C[C@@H](O)[C@@]1(C)C(=O)[C@H](O)C3=C(C)[C@@H](OC(=O)[C@H](O)[C@@H](NC(=O)c4ccccc4)c4ccccc4)C[C@@](O)([C@@H](OC(=O)c4ccccc4)C12)C3(C)C (stereo partly specified)	T cruzi inh 71.3 (no result: L major viab)
CC(C)CC(N(C)C)C1(c2ccc(Cl)cc2)CCC1 (stereo unspecified)	none (no result: NALP1 inh, Calb FLC, T cruzi inh, L major viab, PolyA inhibitor)
COc1ccc(OC)c(N2C(=O)NC(=O)/C(=C\c3ccc([N+](=O)[O-])s3)C2=O)c1	T cruzi inh inconclusive, L major viab 100.3
CN(C)c1ccc(-[n+]2c(-c3ccccc3)cc(-c3ccccc3)cc2-c2ccccc2)cc1	Calb FLC 90.4, T cruzi inh 60.7, L major viab 100.4
c1ccc(-c2cc(-c3ccccc3)[n+](-c3ccccc3)c(-c3ccccc3)c2)cc1	Calb FLC inconclusive (no result: NALP1 inh, L major viab)
Cc1nn(Cc2ccccc2)c(Cl)c1C(=O)OCC(=O)NCC1CCCO1 (stereo unspecified)	none
CCOC(=O)c1cccc(-[n+]2c(-c3ccccc3)cc(-c3ccccc3)cc2-c2ccccc2)c1	none (no result: NALP1 inh, L major viab)
Cc1ccc(-c2cc(-c3ccc(C)cc3)[n+](-c3ccccc3)c(-c3ccc(C)cc3)c2)cc1	Calb FLC 106.1 (no result: NALP1 inh, L major viab)
CC/C=C/CC(=O)N[C@@H](c1ccccc1)[C@@H](O)C(=O)O[C@H]1C[C@@]2(O)[C@@H](OC(=O)c3ccccc3)C3[C@](C)(C(=O)[C@H](OC(C)=O)C(=C1C)C2(C)C)[C@@H](O)C[C@H]1OC[C@@]31OC(C)=O (stereo partly specified)	none (no result: L major viab)
Cc1ccc(-c2cc(-c3ccccc3)cc(-c3ccccc3)[n+]2-c2ccccc2)cc1	Calb FLC 86.1 (no result: NALP1 inh, L major viab)
CN(C)S(=O)(=O)c1cccc(C(=O)N2CCC(C(=O)O)(c3ccccc3)CC2)c1	none (no result: L major viab)
N#Cc1c(/N=C/c2ccc(O)cc2O)sc2c1C1CCN2CC1	none
CC(=O)c1ccc(-c2ccccc2)cc1	none
CCN(CC)C(=O)c1ccc(NC(=O)c2cc(S(=O)(=O)N3CCCCCC3)ccc2OC)cc1	PolyA inhibitor inconclusive (no result: NALP1 inh, L major viab)
CC1CCN(C(=O)c2ccc(N3CC4CC(C3)c3cccc(=O)n3C4)c([N+](=O)[O-])c2)CC1 (stereo unspecified)	L major viab 70.8
COC(=O)C1=C(c2cccc(OC)c2OC)C[C@@H]2CC[C@H]1N2C(=O)NCCCOC(C)C	none (no result: NALP1 inh, L major viab)
C/C=C(\C)C(=O)N[C@@H](c1ccccc1)[C@@H](O)C(=O)O[C@H]1C[C@@]2(O)[C@@H](OC(=O)c3ccccc3)C3[C@](C)(C(=O)[C@H](OC(C)=O)C(=C1C)C2(C)C)[C@H](O)C[C@H]1OC[C@@]31OC(C)=O (stereo partly specified)	T cruzi inh 56.4 (no result: L major viab)

Assay outcomes as filed in PubChem.
